Measured values from ChEMBL document CHEMBL1151817, “Steroids from an Australian sponge Psammoclema sp” (J Nat Prod, 2009).
pIC50: −log10 of the molar value. The source made the active and inactive calls. The rule behind the calls is not given here.

Key:
HT-29 = experiment: Cytotoxicity against human HT-29 cells after 72 hrs by MTT assay; type: functional; details: HT-29, 72 h
How it was run: (§1)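 ATCC lines grown in DMEM with 10% FBS, glutamine, antibiotics, 37 °C, 5% CO2; 2000–3000 cells/well plated, compound added 24 h later during log growth. Eight concentrations, 0.25–50 μM (from 20 mM DMSO stock), 72 h exposure; MTT absorbance at 540 nm. GI50 = concentration giving 50% growth inhibition versus untreated cells; duplicate wells, two separate experiments.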

MCF7 = experiment: Cytotoxicity against human MCF7 cells after 72 hrs by MTT assay; type: functional; details: MCF7, 72 h; how it was run: as §1
DU-145 = experiment: Cytotoxicity against human DU145 cells after 72 hrs by MTT assay; type: functional; details: DU-145, 72 h; how it was run: as §1
A2780 = experiment: Cytotoxicity against human A2780 cells after 72 hrs by MTT assay; type: functional; details: A2780, 72 h; how it was run: as §1
Ovis aries = organism: Ovis aries; experiment: (§2) Inhibition of dynamin 1 GTPase activity in sheep brain peripheral membrane by microplate spectrophotometry; type: cell membranes
How it was run: (§3)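 Sheep brain dynamin I, affinity-purified on GST-Amph2-SH3, used at 20 nM. Sample preincubated 12 min at 37 °C with 0.3 mM GTP in Tris pH 7.5 buffer containing Mg2+, Tween 80 and protease inhibitors. Enzyme then added; 30 min at 37 °C with shaking; phosphatidylserine liposome stimulation. Stopped with EDTA; malachite green phosphate readout at 650 nm against phosphate standard curve.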

[1] = as §2; type: cell membranes, Ovis aries; how it was run: as §3

| Activity (Ovis aries) | pIC50 [1] | Compound | GI50 (HT-29) | GI50 (MCF7) | GI50 (DU-145) | GI50 (A2780) |
| --- | --- | --- | --- | --- | --- | --- |
| inactive |  | CC(C)CCCC(C)C1C(O)CC2C3CCC4CC(O)CCC4(C)C3CC(O)C21C (stereo not given) | 5 µM | 5.5 µM | 6.7 µM | 5.4 µM |
| inactive |  | C=C(CCC(C)C1C(O)CC2C3CCC4CC(O)CCC4(C)C3CC(O)C21C)C(C)C (stereo not given) | 18 µM | 18 µM | 27 µM | 19 µM |
| inactive |  | CC(C)C(C)/C=C/C(C)C1C(O)CC2C3CCC4CC(O)CCC4(C)C3CC(O)C21C (stereo not given) | 7 µM | 17 µM | 27 µM | 10 µM |
|  | < 3.52 | C=C(C)C(CC)CCC(C)C1C(O)CC2C3CCC4CC(O)CCC4(C)C3CC(O)C21C (stereo not given) | 7.1 µM | 10 µM | 13 µM | 11 µM |
